Test results from ChEMBL document CHEMBL2321697, “The effect of absolute configuration on activity, subtype selectivity (M3/M2) of 3α-acyloxy-6β-acetoxyltropane derivatives as muscarinic M3 receptor antagonists” (Bioorg Med Chem, 2013).

Assays:
[1] = target: Muscarinic receptor M2 and M3 (Rattus norvegicus) (UniProt P08483+P10980); assay: Selectivity ratio of Ki for muscarinic M2 receptor in Sprague-Dawley rat left atria to Ki for muscarinic M3 receptor in Sprague-Dawley rat submandibulary gland
Muscarinic receptor M2 and M3 (Rattus norvegicus), sequence (P08483 whole entry, looked up, one chain of several): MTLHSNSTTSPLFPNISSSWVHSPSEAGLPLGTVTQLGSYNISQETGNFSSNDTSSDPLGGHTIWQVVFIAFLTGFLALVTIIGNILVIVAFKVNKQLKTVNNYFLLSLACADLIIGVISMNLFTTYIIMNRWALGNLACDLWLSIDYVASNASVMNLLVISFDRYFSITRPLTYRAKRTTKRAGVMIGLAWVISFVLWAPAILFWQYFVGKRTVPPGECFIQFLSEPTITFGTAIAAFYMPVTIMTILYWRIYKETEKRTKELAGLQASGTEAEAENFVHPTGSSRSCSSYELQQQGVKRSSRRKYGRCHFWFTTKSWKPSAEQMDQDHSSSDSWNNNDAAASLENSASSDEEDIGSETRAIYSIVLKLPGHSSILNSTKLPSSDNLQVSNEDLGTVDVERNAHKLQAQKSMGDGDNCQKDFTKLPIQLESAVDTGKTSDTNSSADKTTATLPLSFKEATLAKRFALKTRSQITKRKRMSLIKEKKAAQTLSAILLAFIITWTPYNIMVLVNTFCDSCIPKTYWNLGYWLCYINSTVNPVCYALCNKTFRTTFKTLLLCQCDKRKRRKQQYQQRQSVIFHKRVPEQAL

[2] = target: T1, Muscarinic acetylcholine receptor M2 (Rattus norvegicus, UniProt P10980); assay: Displacement of [3H]NMS from muscarinic M2 receptor in Sprague-Dawley rat left atria after 60 mins
T1 sequence (P10980 whole entry): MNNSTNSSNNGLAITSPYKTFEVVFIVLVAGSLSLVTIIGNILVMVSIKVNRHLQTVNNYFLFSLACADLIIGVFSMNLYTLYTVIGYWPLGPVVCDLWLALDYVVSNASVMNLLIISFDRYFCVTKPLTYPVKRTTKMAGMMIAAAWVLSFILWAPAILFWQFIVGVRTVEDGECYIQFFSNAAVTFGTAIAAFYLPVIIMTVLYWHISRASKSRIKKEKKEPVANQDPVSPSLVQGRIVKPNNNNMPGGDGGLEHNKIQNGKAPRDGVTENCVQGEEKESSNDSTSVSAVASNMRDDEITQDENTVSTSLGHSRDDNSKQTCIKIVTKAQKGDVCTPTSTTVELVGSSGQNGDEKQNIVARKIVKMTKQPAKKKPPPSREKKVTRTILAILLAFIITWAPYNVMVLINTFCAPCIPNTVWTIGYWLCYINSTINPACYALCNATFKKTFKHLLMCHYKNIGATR
How it was run: (§1)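 Membranes from male SD rat (220–250 g) left atria (M2) or submandibulary glands (M3). Tissue homogenised in ice-cold 0.32 M sucrose/50 mM Tris pH 7.4, then spun at 1000g and 20000g, all steps at 4 °C. Membranes (0.1 mg protein) incubated 60 min at 37 °C with 0.4 nM [3H]NMS plus increasing test concentrations. Filtration read-out. IC50 converted to Ki by Cheng–Prusoff, mean SEM.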

[3] = target: Muscarinic acetylcholine receptor M3 (Rattus norvegicus, UniProt P08483); assay: Displacement of [3H]NMS from muscarinic M3 receptor in Sprague-Dawley rat submandibulary gland after 60 mins; how it was run: as §1
Muscarinic acetylcholine receptor M3 (Rattus norvegicus, UniProt P08483), sequence (P08483 whole entry): as the sequence (P08483 whole entry, looked up, one chain of several) above

[4] = target: Muscarinic acetylcholine receptor M3 (Cavia porcellus, UniProt Q8VH26); assay: Antagonist activity at muscarinic M3 receptor in guinea pig ilea assessed as inhibition of carbachol-induced contraction; conditions: read-out: pA2 (converted)
Muscarinic acetylcholine receptor M3 (Cavia porcellus, UniProt Q8VH26), sequence (Q8VH26 whole entry): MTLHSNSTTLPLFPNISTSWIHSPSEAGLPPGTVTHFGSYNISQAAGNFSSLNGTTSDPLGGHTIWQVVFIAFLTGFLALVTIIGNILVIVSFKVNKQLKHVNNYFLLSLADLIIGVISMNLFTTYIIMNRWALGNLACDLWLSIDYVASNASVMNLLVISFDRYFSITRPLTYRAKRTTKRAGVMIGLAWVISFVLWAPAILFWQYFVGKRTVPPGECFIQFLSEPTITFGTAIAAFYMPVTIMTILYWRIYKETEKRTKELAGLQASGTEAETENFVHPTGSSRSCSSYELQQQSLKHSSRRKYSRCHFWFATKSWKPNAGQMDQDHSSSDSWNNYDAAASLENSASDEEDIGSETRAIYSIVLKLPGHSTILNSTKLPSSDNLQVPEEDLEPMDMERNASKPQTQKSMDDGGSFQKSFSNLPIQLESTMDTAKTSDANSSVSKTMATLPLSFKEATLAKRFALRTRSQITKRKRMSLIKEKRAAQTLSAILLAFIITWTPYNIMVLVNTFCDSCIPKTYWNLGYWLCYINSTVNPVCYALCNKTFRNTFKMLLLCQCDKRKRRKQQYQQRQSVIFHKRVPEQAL
How it was run: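 Ileal strips (1.5 cm) in 10 ml baths of Kreb's solution under 1000 mg load, equilibrated 30 min with fluid changed every 15 min. Isotonic recording. Cumulative carbachol curve with roughly 3-fold steps, each added once the prior response was steady. Responses expressed as % of control maximum. Antagonist at three concentrations. pA2 by Schild analysis.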

Muscarinic receptor 2 = target: T2, Muscarinic receptor 2 (Cavia porcellus, UniProt Q8VH27); assay: Antagonist activity at muscarinic M2 receptor in guinea pig left atria assessed as inhibition of carbachol-induced […]; conditions: read-out: pA2 (converted)
T2 sequence (Q8VH27 whole entry): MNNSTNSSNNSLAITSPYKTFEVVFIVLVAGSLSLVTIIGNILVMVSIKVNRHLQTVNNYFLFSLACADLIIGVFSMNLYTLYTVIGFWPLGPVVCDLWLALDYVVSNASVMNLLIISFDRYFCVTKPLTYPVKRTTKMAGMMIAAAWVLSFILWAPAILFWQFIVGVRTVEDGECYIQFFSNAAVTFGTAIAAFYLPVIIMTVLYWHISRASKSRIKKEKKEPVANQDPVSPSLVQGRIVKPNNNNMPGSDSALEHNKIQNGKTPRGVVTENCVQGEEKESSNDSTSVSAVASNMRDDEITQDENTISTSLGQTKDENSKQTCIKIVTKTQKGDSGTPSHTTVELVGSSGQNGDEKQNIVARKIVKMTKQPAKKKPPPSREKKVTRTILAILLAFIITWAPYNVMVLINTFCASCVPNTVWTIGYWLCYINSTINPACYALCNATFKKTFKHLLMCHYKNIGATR
How it was run: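 Isolated left atria in Kreb's solution under 500 mg tension, stabilised 45 min, then electrically paced (2 Hz, 6 ms, 10 V square-wave submaximal pulses). Inotropic response recorded isometrically. Cumulative carbachol curves expressed as % of contraction before agonist. Antagonist tested at two or three concentrations. pA2 obtained by Schild analysis.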

SMILES | Ratio Ki [1] | Ki [2] [µM] | Ki [3] [µM] | Kb [4] [µM] | Kb (Muscarinic receptor 2) [µM]
CC(=O)O[C@@H]1C[C@@H]2C[C@H](OC(=O)Cc3ccccc3)C[C@@H]1N2C | 0.9 | 86 | 95 |  | 
CC(=O)O[C@H]1C[C@@H]2C[C@@H](OC(=O)c3ccccc3[N+](=O)[O-])C[C@@H]1N2C | 2.6 | 9.8 | 3.7 | 0.389 | 0.851
CC(=O)O[C@@H]1C[C@@H]2C[C@H](OC(=O)c3ccccc3Cl)C[C@@H]1N2C | 1.1 | 95 | 83 |  | 
CC(=O)O[C@H]1C[C@@H]2C[C@@H](OC(=O)c3ccccc3Cl)C[C@@H]1N2C | 6.3 | 8.8 | 1.4 | 0.275 | 0.631
CC(=O)O[C@H]1C[C@@H]2C[C@@H](OC(=O)c3ccccc3)C[C@@H]1N2C | 4 | 10.7 | 2.7 | 0.309 | 1.32
CC(=O)O[C@@H]1C[C@@H]2C[C@H](OC(=O)c3ccccc3)C[C@@H]1N2C | 1.1 | 77 | 71 |  | 
CC(=O)O[C@@H]1C[C@@H]2C[C@H](OC(=O)c3ccccc3[N+](=O)[O-])C[C@@H]1N2C | 1.3 | 84 | 66 |  | 
CC(=O)O[C@H]1C[C@@H]2C[C@@H](OC(=O)Cc3ccccc3)C[C@@H]1N2C | 13 | 12 | 0.92 | 0.123 | 1.1
